# In ChEMBL document CHEMBL4330160, “Prenylated Indole Diterpene Alkaloids from a Mine-Soil-Derived Tolypocladium sp” (J Nat Prod, 2019):
# Calls of active or inactive are those of the source. The calls are words filed in the database; no cut-off is given here.
# How the values were obtained:
# Fusarium oxysporum = assay: Antifungal activity against Fusarium oxysporum Schlecht after 3 to 7 days by microbroth dilution method; format: functional, organism-based
# Outline: (§1)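 Microbroth dilution with fungal cultures at 10^4 mycelia fragments/mL. Test samples and ketoconazole were 1 mg/mL DMSO stocks. 180 μL culture plus 20 μL stock in the first well gave 100 μg/mL final, followed by serial dilution. Run in triplicate, incubated at 28 °C for 3−7 days, and MIC determined.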
# Alternaria solani = assay: Antifungal activity against Alternaria solani Sorauer after 3 to 7 days by microbroth dilution method; format: functional, organism-based; outline: as §1
# Rhizoctonia solani = assay: Antifungal activity against Rhizoctonia solani after 3 to 7 days by microbroth dilution method; format: functional, organism-based; outline: as §1
# [1] = system: Alternaria sp. 'fragaria'; assay: Antifungal activity against Alternaria fragaria after 3 to 7 days by microbroth dilution method; format: functional; outline: as §1
# Corynespora cassiicola = assay: Antifungal activity against Corynespora cassiicola after 3 to 7 days by microbroth dilution method; format: functional
# Outline: (§2)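 Microbroth dilution with fungal inoculum at 10^4 mycelial fragments/mL. Stock solutions were 1 mg/mL in DMSO. 20 μL stock was added to 180 μL culture, giving a top final concentration of 100 μg/mL, then serially diluted, in triplicate. Plates were held at 28 °C for 3–7 days and read for MIC; ketoconazole was the positive control.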
# Alternaria alternata = assay: Antifungal activity against Alternaria alternata after 3 to 7 days by microbroth dilution method; format: functional; outline: as §2
# Botrytis cinerea = assay: Antifungal activity against Botrytis cinerea Pers. after 3 to 7 days by microbroth dilution method; format: functional; outline: as §2
# [2] = Antifungal activity against Cercospora personata after 3 to 7 days by microbroth dilution method; format: functional; conditions: Nothopassalora personata; outline: as §2
# Verticillium dahliae = assay: Antifungal activity against Verticillium dahliae Kleb after 3 to 7 days by microbroth dilution method; format: functional; outline: as §2
# Sclerotinia sclerotiorum = assay: Antifungal activity against Sclerotinia sclerotiorum after 3 to 7 days by microbroth dilution method; format: functional; outline: as §2
# Bacillus cereus = assay: Antibacterial activity against Bacillus cereus after 3 to 7 days by broth dilution assay; format: functional
# Staphylococcus aureus = assay: Antibacterial activity against Methicillin-resistant Staphylococcus aureus after 3 to 7 days by broth dilution assay; format: functional
# Outline: (§3)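 Modified broth dilution with bacterial suspensions at 10^6 CFU/mL. Test and ciprofloxacin control stocks were 1 mg/mL in DMSO. Serial dilution and MIC read-out followed the antifungal microdilution procedure.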
# A549 = assay: Cytotoxicity against human A549 cells after 48 hrs by CCK8 assay; format: functional, cell-based; conditions: A549, 48 h
# Outline: (§4)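 Cells grown in DMEM with 10% FBS at 37 °C, 5% CO2. Seeded at 5000 cells/well and left 16 h, then exposed to a range of concentrations in growth medium for 48 h. Viability read by CCK-8 absorbance as percent of untreated control. IC50 taken from a sigmoidal curve; camptothecin was the positive control.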
# Huh-7 = assay: Cytotoxicity against human HuH7 cells after 48 hrs by CCK8 assay; format: functional, cell-based; conditions: Huh-7, 48 h; outline: as §4
# LN-229 = assay: Cytotoxicity against human LN229 cells after 48 hrs by CCK8 assay; format: functional, cell-based; conditions: LN-229, 48 h; outline: as §4
# [3] = Cytotoxicity against human MGC cells after 48 hrs by CCK8 assay; format: functional, cell-based; outline: as §4
# MHCC97H = assay: Cytotoxicity against human MHCC97H cells after 48 hrs by CCK8 assay; format: functional, cell-based
# Outline: (§5)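 Cultured in DMEM with 10% FBS at 37 °C under 5% CO2. After a 16 h attachment, cells were treated with varying concentrations for 48 h. CCK-8 absorbance was expressed as percent of control and IC50 derived by sigmoidal curve fitting; camptothecin was the positive control.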
# LoVo = assay: Cytotoxicity against human LoVo cells after 48 hrs by CCK8 assay; format: functional, cell-based; outline: as §5
# MDA-MB-231 = assay: Cytotoxicity against human MDA231 cells after 48 hrs by CCK8 assay; format: functional, cell-based; conditions: MDA-MB-231, 48 h
# Outline: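 MDA231 cells kept in DMEM with 10% FBS at 37 °C, 5% CO2. Seeded at 10 000 cells/well and settled 16 h, then given graded concentrations for 48 h. Viability measured by CCK-8 absorbance relative to control cells, with IC50 from a sigmoidal fit; camptothecin served as the positive control.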
# Homo sapiens = species: Homo sapiens; assay: Cytotoxicity against human T1224 cells in patient-derived organoid model after 48 hrs by CCK8 assay; format: functional, cell-based
# Outline: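 Patient-derived HCC cells (50 000) were embedded in Matrigel, set 20 min at 37 °C, then grown 6–8 days in DMEM/F12 with B27, 0.01% BSA, 2 mM glutamine, penicillin/streptomycin, 10 ng/mL FGF basic, 50 ng/mL EGF and 50 ng/mL HGF to form organoids. Medium was changed every 2 days.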
# Micrococcus luteus = assay: Antibacterial activity against Micrococcus lysodeikticus after 3 to 7 days by broth dilution assay; format: functional
# Salmonella paratyphi = assay: Antibacterial activity against Bacterium paratyphosum after 3 to 7 days by broth dilution assay; format: functional, Salmonella enterica subsp. enterica serovar Paratyphi A; conditions: Salmonella enterica; outline: as §3
# Bacillus subtilis = assay: Antibacterial activity against Bacillus subtilis after 3 to 7 days by broth dilution assay; format: functional
# Klebsiella aerogenes = assay: Antibacterial activity against Enterobacter aerogenes after 3 to 7 days by broth dilution assay; format: functional
SMILES,Activity (Fusarium oxysporum),Activity (Alternaria solani),Activity (Rhizoctonia solani),MIC [1] [µg/mL],MIC (Staphylococcus aureus) [µg/mL],further results
CC(C)=CCc1cccc2[nH]c3c(c12)C[C@@H]1CC[C@@]2(O)[C@@]45O[C@@H]4[C@H](O)[C@@H](C(C)(C)O)O[C@H]5CC[C@]2(C)[C@@]31C,Active,Active,Active,6.25 to 50,12.5,MIC (Corynespora cassiicola): 6.25 to 25 µg/mL; MIC (Alternaria alternata): 6.25 to 25 µg/mL; MIC (Botrytis cinerea): 6.25 to 25 µg/mL; MIC [2]: 6.25 to 25 µg/mL; MIC (Verticillium dahliae): 6.25 to 25 µg/mL; MIC (Sclerotinia sclerotiorum): 6.25 to 25 µg/mL; MIC (Bacillus cereus): 25 µg/mL; IC50 (A549): 16.3 to 37.8 µM; IC50 (Huh-7): 16.3 to 37.8 µM; IC50 (LN-229): 16.3 to 37.8 µM; IC50 [3]: 16.3 to 37.8 µM; IC50 (MHCC97H): 16.3 to 37.8 µM; IC50 (LoVo): 16.3 to 37.8 µM; IC50 (MDA-MB-231): 16.3 to 37.8 µM; Activity (Homo sapiens): Active
CC(C)=C[C@H]1O[C@H]2[C@H]3O[C@@]34[C@H](CC[C@@]3(C)[C@@]4(O)CC[C@H]4Cc5c([nH]c6cccc(C[C@H](O)C(C)(C)Cl)c56)[C@@]43C)O[C@@H]2C(C)(C)O1,Active,Active,Active,6.25 to 50,–,–
CC(C)=CCc1cccc2[nH]c3c(c12)C[C@@H]1CC[C@]2(O)[C@](C)(CCC(=O)[C@@]24O[C@@H]4[C@@H]2O[C@H](C=C(C)C)OC(C)(C)[C@@H]2O)[C@@]31C,Active,Active,Active,–,12.5 to 25,MIC (Bacillus cereus): 12.5 to 25 µg/mL; MIC (Micrococcus luteus): 12.5 to 25 µg/mL; MIC (Salmonella paratyphi): 12.5 to 25 µg/mL; MIC (Bacillus subtilis): 12.5 to 25 µg/mL; MIC (Klebsiella aerogenes): 12.5 to 25 µg/mL
O=C(O)c1cn(C2CC2)c2cc(N3CCNCC3)c(F)cc2c1=O [CIPROFLOXACIN],–,–,–,–,1.56,MIC (Bacillus cereus): 0.78 µg/mL; MIC (Micrococcus luteus): 0.78 to 1.56 µg/mL; MIC (Salmonella paratyphi): 0.78 to 1.56 µg/mL; MIC (Bacillus subtilis): 0.78 to 1.56 µg/mL; MIC (Klebsiella aerogenes): 0.78 to 1.56 µg/mL
CC(C)(Cl)[C@H](O)Cc1ccc2c3c([nH]c2c1)[C@@]1(C)[C@@H](CC[C@@]2(O)[C@@]45O[C@@H]4[C@@H]4O[C@H]([C@H]6OC6(C)C)OC(C)(C)[C@H]4O[C@H]5CC[C@@]21C)C3,Active,Active,Active,6.25 to 50,–,–
CC(C)=C[C@H]1O[C@H]2[C@H]3O[C@@]34[C@H](CC[C@@]3(C)[C@@]4(O)CC[C@H]4Cc5c([nH]c6cc(C[C@H](O)C(C)(C)O)ccc56)[C@@]43C)O[C@@H]2C(C)(C)O1,Active,Active,Active,6.25 to 50,–,–
CC(=O)N1CCN(c2ccc(OCC3COC(Cn4ccnc4)(c4ccc(Cl)cc4Cl)O3)cc2)CC1 (configuration not stated) [KETOCONAZOLE],–,–,–,0.78,–,MIC (Corynespora cassiicola): 0.78 to 1.56 µg/mL; MIC (Alternaria alternata): 0.78 to 1.56 µg/mL; MIC (Botrytis cinerea): 0.78 to 1.56 µg/mL; MIC [2]: 0.78 to 1.56 µg/mL; MIC (Verticillium dahliae): 0.78 to 1.56 µg/mL; MIC (Sclerotinia sclerotiorum): 0.78 to 1.56 µg/mL
COC(C)(C)[C@@H](O)Cc1cccc2[nH]c3c(c12)C[C@@H]1CC[C@@]2(O)[C@@]45O[C@@H]4[C@H](O)[C@@H](C(C)(C)O)O[C@H]5CC[C@]2(C)[C@@]31C,Active,Active,Active,6.25 to 50,–,–
CC(C)(O)[C@@H](O)Cc1cccc2[nH]c3c(c12)C[C@@H]1CC[C@@]2(O)[C@@]45O[C@@H]4[C@@H]4O[C@H]([C@H]6OC6(C)C)OC(C)(C)[C@H]4O[C@H]5CC[C@]2(C)[C@@]31C,Active,Active,Active,6.25 to 50,–,–
CC(C)=C[C@H]1O[C@H]2[C@H]3O[C@@]34[C@H](CC[C@@]3(C)[C@@]4(O)CC[C@H]4Cc5c([nH]c6cccc(C[C@H](O)C(C)(C)O)c56)[C@@]43C)O[C@@H]2C(C)(C)O1,Active,Active,Active,6.25 to 50,–,–
CC(C)(O)[C@H]1O[C@H]2CC[C@@]3(C)[C@@](O)(CC[C@H]4Cc5c([nH]c6cc(C[C@H](O)C(C)(C)Cl)ccc56)[C@@]43C)[C@]23O[C@@H]3[C@@H]1O,Active,Active,Active,6.25 to 50,–,–
CC[C@@]1(O)C(=O)OCc2c1cc1n(c2=O)Cc2cc3ccccc3nc2-1 [CAMPTOTHECIN],–,–,–,–,–,IC50 (A549): 0.00032 to 0.0318 µM; IC50 (Huh-7): 0.00032 to 0.0318 µM; IC50 (LN-229): 0.00032 to 0.0318 µM; IC50 [3]: 0.00032 to 0.0318 µM; IC50 (MHCC97H): 0.00032 to 0.0318 µM; IC50 (LoVo): 0.00032 to 0.0318 µM; IC50 (MDA-MB-231): 0.00032 to 0.0318 µM
CC(C)(O)[C@H]1O[C@H]2CC[C@@]3(C)[C@@](O)(CC[C@H]4Cc5c([nH]c6cccc(C[C@H](O)C(C)(C)Cl)c56)[C@@]43C)[C@]23O[C@@H]3[C@@H]1O,Active,Active,Active,6.25 to 50,50,–
